{"source": "ChEMBL document CHEMBL4145463", "about": "“New insights into structure-activity relationship of ipomoeassin F from its bioisosteric 5-oxa/aza analogues” (Eur J Med Chem, 2018)", "key": {"MCF7": {"tested_on": "MCF7", "assay": "Cytotoxicity against human MCF7 cells assessed as reduction in cell viability after 72 hrs by MTT assay", "assay_type": "functional, cell-based", "conditions": "MCF7, 72 h"}, "MDA-MB-231": {"tested_on": "MDA-MB-231", "assay": "Cytotoxicity against human MDA-MB-231 cells assessed as reduction in cell viability after 72 hrs by Alamar Blue assay", "assay_type": "functional, cell-based", "conditions": "MDA-MB-231, 72 h", "procedure,_shortened": "(§1)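 Cells were seeded at 5,000 per well and preincubated 24 h at 37 °C in 5% CO2. They were then exposed for 72 h to gradient dilutions in complete DMEM/HIGH medium, made from 10 mM DMSO stocks, with DMSO below 0.5%. Fresh medium with 10% AlamarBlue was incubated 3 h and read at 580 nm (620 nm reference). Viability was taken versus DMSO-treated cells, and IC50 was fitted from viability–concentration plots; triplicate.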"}, "MCF-10A": {"tested_on": "MCF-10A", "assay": "Cytotoxicity against human MCF10A cells assessed as reduction in cell viability after 72 hrs by Alamar Blue assay", "assay_type": "cell-based", "procedure,_shortened": "as §1"}, "U-937": {"tested_on": "U-937", "assay": "Cytotoxicity against human U937 cells after 72 hrs", "assay_type": "functional, cell-based", "conditions": "U-937, 72 h"}, "A2780": {"tested_on": "A2780", "assay": "Cytotoxicity against human A2780 cells after 72 hrs", "assay_type": "functional, cell-based", "conditions": "A2780, 72 h"}, "[1]": {"tested_on": "Panel NCI-60 (60 carcinoma cell lines)", "assay": "Growth inhibition of human NCI60 cells after 48 hrs by SRB assay", "assay_type": "functional"}, "[2]": {"assay": "Cytotoxicity against human H522-T1 cells after 72 hrs", "assay_type": "functional, cell-based", "conditions": "H522-T1, 72 h"}, "HT-29": {"tested_on": "HT-29", "assay": "Cytotoxicity against human HT-29 cells after 72 hrs", "assay_type": "functional, cell-based", "conditions": "HT-29, 72 h"}, "L929": {"tested_on": "L929", "assay": "Cytotoxicity against mouse L929 cells after 72 hrs", "assay_type": "cell-based", "conditions": "L929, 72 h"}, "MDA-MB-435": {"tested_on": "MDA-MB-435", "assay": "Cytotoxicity against human MDA-MB-435 cells after 72 hrs", "assay_type": "functional, cell-based", "conditions": "MDA-MB-435, 72 h"}, "HeLa": {"tested_on": "HeLa", "assay": "Cytotoxicity against human HeLa cells after 72 hrs", "assay_type": "functional, cell-based"}}}
{"smiles": "C/C=C(\\C)C(=O)O[C@@H]1[C@@H](O)[C@@H]2O[C@H]3[C@H](O[C@@H](CCCCC)C/C=C\\CCOC(=O)CCC(=O)OC[C@@H](O2)[C@H]1OC(=O)/C=C/c1ccccc1)O[C@H](C)[C@H](OC(C)=O)[C@@H]3O", "values": [{"measurement": "IC50", "setting": "MCF7", "result": 0.817, "unit": "µM"}, {"measurement": "IC50", "setting": "MDA-MB-231", "result": 0.26, "unit": "µM"}]}
{"smiles": "C/C=C(\\C)C(=O)O[C@@H]1[C@@H](O)[C@@H]2O[C@H]3[C@H](O[C@@H](CCCCC)CCCCCOC(=O)CCC(=O)OC[C@@H](O2)[C@H]1OC(=O)/C=C/c1ccccc1)O[C@H](C)[C@H](OC(C)=O)[C@@H]3O", "values": [{"measurement": "IC50", "setting": "MCF7", "result": 0.0812, "unit": "µM"}, {"measurement": "IC50", "setting": "MDA-MB-231", "result": 0.0315, "unit": "µM"}, {"measurement": "IC50", "setting": "MCF-10A", "result": 0.0269, "unit": "µM"}]}
{"smiles": "C/C=C(\\C)C(=O)O[C@@H]1[C@@H](O)[C@@H]2O[C@H]3[C@H](O[C@@H](CCCCC)CCCCCCC(=O)CCC(=O)OC[C@@H](O2)[C@H]1OC(=O)/C=C/c1ccccc1)O[C@H](C)[C@H](OC(C)=O)[C@@H]3O", "values": [{"measurement": "IC50", "setting": "U-937", "result": 0.0026, "unit": "µM"}, {"measurement": "IC50", "setting": "A2780", "result": 0.036, "unit": "µM"}, {"measurement": "GI50", "setting": "[1]", "result": 0.03, "unit": "µM"}, {"measurement": "IC50", "setting": "[2]", "result": 0.0129, "unit": "µM"}, {"measurement": "IC50", "setting": "HT-29", "result": 0.0042, "unit": "µM"}, {"measurement": "IC50", "setting": "MCF-10A", "result": 0.0051, "unit": "µM"}, {"measurement": "IC50", "setting": "L929", "result": 0.0074, "unit": "µM"}, {"measurement": "IC50", "setting": "MDA-MB-435", "result": 0.0094, "unit": "µM"}]}
{"smiles": "C/C=C(\\C)C(=O)O[C@@H]1[C@@H](O)[C@H](O[C@H]2[C@H](O[C@@H](CCCCC)CCCCC/N=C3/CCC(=O)O3)O[C@H](C)[C@H](OC(C)=O)[C@@H]2O)O[C@H](COC(=O)/C=C/c2ccccc2)[C@H]1O", "values": [{"measurement": "IC50", "setting": "MCF7", "result": "> 25", "unit": "µM"}, {"measurement": "IC50", "setting": "MDA-MB-231", "result": "> 25", "unit": "µM"}]}
{"smiles": "C/C=C(\\C)C(=O)O[C@@H]1[C@@H](O)[C@@H]2O[C@H]3[C@H](O[C@@H](CCCCC)CCCCOC(=O)CCC(=O)OC[C@@H](O2)[C@H]1OC(=O)/C=C/c1ccccc1)O[C@H](C)[C@H](OC(C)=O)[C@@H]3O", "values": [{"measurement": "IC50", "setting": "MCF7", "result": 0.711, "unit": "µM"}, {"measurement": "IC50", "setting": "MDA-MB-231", "result": 0.29, "unit": "µM"}]}
{"smiles": "C/C=C(\\C)C(=O)O[C@@H]1[C@@H](O)[C@@H]2O[C@H]3[C@H](O[C@@H](CCCCC)CCCCCNC(=O)CCC(=O)OC[C@@H](O2)[C@H]1OC(=O)/C=C/c1ccccc1)O[C@H](C)[C@H](OC(C)=O)[C@@H]3O", "values": [{"measurement": "IC50", "setting": "MCF7", "result": 0.351, "unit": "µM"}, {"measurement": "IC50", "setting": "MDA-MB-231", "result": 0.0487, "unit": "µM"}, {"measurement": "IC50", "setting": "MCF-10A", "result": 0.0752, "unit": "µM"}]}
{"smiles": "C/C=C(\\C)C(=O)O[C@@H]1[C@@H](O)[C@@H]2O[C@H]3[C@H](O[C@@H](CCCCC)C/C=C/CCOC(=O)CCC(=O)OC[C@@H](O2)[C@H]1OC(=O)/C=C/c1ccccc1)O[C@H](C)[C@H](OC(C)=O)[C@@H]3O", "values": [{"measurement": "IC50", "setting": "MCF7", "result": 3.28, "unit": "µM"}, {"measurement": "IC50", "setting": "MDA-MB-231", "result": 0.808, "unit": "µM"}]}
{"smiles": "C/C=C(\\C)C(=O)O[C@@H]1[C@@H](O)[C@@H]2O[C@H]3[C@H](O[C@@H](CCCCC)CCCCCN(C)C(=O)CCC(=O)OC[C@@H](O2)[C@H]1OC(=O)/C=C/c1ccccc1)O[C@H](C)[C@H](OC(C)=O)[C@@H]3O", "values": [{"measurement": "IC50", "setting": "MCF7", "result": 0.0692, "unit": "µM"}, {"measurement": "IC50", "setting": "MDA-MB-231", "result": 0.0144, "unit": "µM"}, {"measurement": "IC50", "setting": "MCF-10A", "result": 0.0175, "unit": "µM"}]}
{"smiles": "C/C=C(\\C)C(=O)O[C@@H]1[C@@H](O)[C@@H]2O[C@H]3[C@H](O[C@@H](CCCCC)CC=CCCCC(=O)CCC(=O)OC[C@@H](O2)[C@H]1OC(=O)/C=C/c1ccccc1)O[C@H](C)[C@H](OC(C)=O)[C@@H]3O", "note": "(mixture of isomers)", "values": [{"measurement": "IC50", "setting": "MCF7", "result": 0.307, "unit": "µM"}, {"measurement": "IC50", "setting": "MDA-MB-231", "result": 0.0683, "unit": "µM"}, {"measurement": "IC50", "setting": "MCF-10A", "result": 0.0272, "unit": "µM"}]}
{"smiles": "C/C=C(\\C)C(=O)O[C@@H]1[C@@H](O)[C@@H]2O[C@H]3[C@H](O[C@@H](CCC)CCCCCCC(=O)CCC(=O)OC[C@@H](O2)[C@H]1OC(=O)/C=C/c1ccccc1)O[C@H](C)[C@H](OC(C)=O)[C@@H]3O", "note": "[IPOMOEASSIN A]", "values": [{"measurement": "IC50", "setting": "U-937", "result": 0.0202, "unit": "µM"}, {"measurement": "IC50", "setting": "[2]", "result": 0.109, "unit": "µM"}, {"measurement": "IC50", "setting": "HT-29", "result": 0.0461, "unit": "µM"}, {"measurement": "IC50", "setting": "HeLa", "result": 0.064, "unit": "µM"}, {"measurement": "IC50", "setting": "L929", "result": 0.0778, "unit": "µM"}, {"measurement": "IC50", "setting": "MDA-MB-435", "result": 0.0426, "unit": "µM"}]}
{"smiles": "C/C=C(\\C)C(=O)O[C@@H]1[C@@H](O)[C@@H]2O[C@H]3[C@H](O[C@@H](CCC)CCCCCCC(=O)CCC(=O)OC[C@@H](O2)[C@H]1OC(=O)/C=C/c1ccccc1)O[C@H](C)[C@H](O)[C@@H]3O", "note": "[IPOMOEASSIN B]", "values": [{"measurement": "IC50", "setting": "U-937", "result": 0.134, "unit": "µM"}, {"measurement": "IC50", "setting": "[2]", "result": 1.07, "unit": "µM"}, {"measurement": "IC50", "setting": "HT-29", "result": 0.396, "unit": "µM"}, {"measurement": "IC50", "setting": "HeLa", "result": 2.5, "unit": "µM"}, {"measurement": "IC50", "setting": "MDA-MB-435", "result": 2.7, "unit": "µM"}]}
{"smiles": "C/C=C(\\C)C(=O)O[C@@H]1[C@@H](O)[C@@H]2O[C@H]3[C@H](O[C@@H](CCC)CCCCC[C@H](O)C(=O)CCC(=O)OC[C@@H](O2)[C@H]1OC(=O)/C=C/c1ccccc1)O[C@H](C)[C@H](OC(C)=O)[C@@H]3O", "note": "[IPOMOEASSIN C]", "values": [{"measurement": "IC50", "setting": "HeLa", "result": 1.5, "unit": "µM"}, {"measurement": "IC50", "setting": "L929", "result": "> 1", "unit": "µM"}]}
{"smiles": "C/C=C(\\C)C(=O)O[C@@H]1[C@@H](O)[C@@H]2O[C@H]3[C@H](O[C@@H](CCC)CCCCC[C@H](OC(C)=O)C(=O)CCC(=O)OC[C@@H](O2)[C@H]1OC(=O)/C=C/c1ccccc1)O[C@H](C)[C@H](OC(C)=O)[C@@H]3O", "note": "[IPOMOEASSIN D]", "values": [{"measurement": "IC50", "setting": "U-937", "result": 0.0079, "unit": "µM"}, {"measurement": "IC50", "setting": "[2]", "result": 0.0232, "unit": "µM"}, {"measurement": "IC50", "setting": "HT-29", "result": 0.0118, "unit": "µM"}, {"measurement": "IC50", "setting": "HeLa", "result": 0.032, "unit": "µM"}, {"measurement": "IC50", "setting": "L929", "result": 0.135, "unit": "µM"}, {"measurement": "IC50", "setting": "MDA-MB-435", "result": 0.0199, "unit": "µM"}]}
{"smiles": "C/C=C(\\C)C(=O)O[C@@H]1[C@@H](O)[C@@H]2O[C@H]3[C@H](O[C@@H](CCC)CCCCC[C@H](OC(C)=O)C(=O)CCC(=O)OC[C@@H](O2)[C@H]1OC(=O)/C=C/c1ccccc1)O[C@H](C)[C@H](O)[C@@H]3O", "note": "[IPOMOEASSIN E]", "values": [{"measurement": "IC50", "setting": "U-937", "result": 0.163, "unit": "µM"}, {"measurement": "IC50", "setting": "[2]", "result": 0.967, "unit": "µM"}, {"measurement": "IC50", "setting": "HT-29", "result": 0.393, "unit": "µM"}, {"measurement": "IC50", "setting": "HeLa", "result": 4.3, "unit": "µM"}, {"measurement": "IC50", "setting": "L929", "result": "> 1", "unit": "µM"}, {"measurement": "IC50", "setting": "MDA-MB-435", "result": 1.63, "unit": "µM"}]}
